Results reported in ChEMBL document CHEMBL4477254, “Synthesis and biological evaluation of some novel triazole hybrids of curcumin mimics and their selective anticancer activity against breast and prostate cancer cell lines” (Bioorg Med Chem Lett, 2016).
In brackets after ≈: the same amount, converted by molar mass.

Experiments:
PC-3 [1] = test: Cytotoxicity against human PC3 cells assessed as decrease in cell viability after 24 hrs by MTT assay; type: functional, cell-based; conditions: PC-3, 24 h
In short: (§1)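 Cell viability by MTT after 24 h compound exposure; curcumin as standard. IC50 in µM from three independent experiments, expressed as mean ± SE.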

DU-145 [2] = test: Cytotoxicity against human DU145 cells assessed as decrease in cell viability after 24 hrs by MTT assay; type: functional, cell-based; conditions: DU-145, 24 h; in short: as §1
4T1 [3] = test: Potency index, ratio of curcumin IC50 to compound IC50 in mouse 4T1 cells; type: functional
In short: (§2)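 IC50 came from an MTT viability assay after 24 h compound exposure, with curcumin run as the standard. Values are mean ± SE of three independent experiments. The index is the curcumin IC50 divided by the compound IC50 in the same cell line.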

MCF7 [4] = test: Cytotoxicity against human MCF7 cells assessed as decrease in cell viability after 24 hrs by MTT assay; type: functional, cell-based; conditions: MCF7, 24 h; in short: as §1
4T1 [5] = test: Cytotoxicity against mouse 4T1 cells assessed as decrease in cell viability after 24 hrs by MTT assay; type: functional, cell-based; conditions: 4T1, 24 h; in short: as §1
MDA-MB-231 [6] = test: Cytotoxicity against human MDA-MB-231 cells assessed as decrease in cell viability after 24 hrs by MTT assay; type: functional, cell-based; conditions: MDA-MB-231, 24 h; in short: as §1
HEK293 = test: Cytotoxicity against human HEK293 cells assessed as decrease in cell viability after 24 hrs by MTT assay; type: cell-based; conditions: HEK293, 24 h; in short: as §1
PC-3 [7] = test: Potency index, ratio of curcumin IC50 to compound IC50 in human PC3 cells; type: functional; in short: as §2
DU-145 [8] = test: Potency index, ratio of curcumin IC50 to compound IC50 in human DU145 cells; type: functional; in short: as §2
MDA-MB-231 [9] = test: Potency index, ratio of curcumin IC50 to compound IC50 in human MDA-MB-231 cells; type: functional; in short: as §2
[10] = Half life in liver microsomes (unknown origin) in presence of NADPH by UPLC analysis; type: ADME, Microsome
[11] = Intrinsic hepatic clearance in liver microsomes (unknown origin) assessed per mg of protein in presence of NADPH by UPLC analysis; type: ADME, Microsome; conditions: read-out: CLH (converted)
[12] = Solubility of the compound in distilled water after 24 hrs by HPLC based shake flask method; type: physicochemical
[13] = Intrinsic clearance in liver microsomes (unknown origin) assessed per mg of protein in presence of NADPH by UPLC analysis; type: ADME, Microsome
[14] = Elimination rate constant in liver microsomes (unknown origin) assessed as compound remaining measured up to 60 mins by UPLC analysis; type: ADME, Microsome
[15] = Drug metabolism in liver microsomes (unknown origin) assessed as compound remaining after 5 mins in presence of NADPH by UPLC analysis; type: ADME, Microsome; conditions: read-out: Drug metabolism
In short: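 Microsomal metabolic stability; percentage of compound remaining intact measured after 5 min incubation in presence of microsomes.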

MCF7 [16] = test: Induction of mitochondrial membrane depolarization in human MCF7 cells at 10 uM after 24 hrs by JC-1 staining based flow cytometry (reference value: 11%); type: functional
PC-3 [17] = test: Induction of mitochondrial membrane depolarization in human PC3 cells at 3 uM after 24 hrs by JC-1 staining based flow cytometry (reference value: 4.51%); type: functional

Compound | IC50 (PC-3 [1]) [µM] | IC50 (DU-145 [2]) [µM] | Ratio IC50 (4T1 [3]) | IC50 (MCF7 [4]) [µM] | IC50 (4T1 [5]) [µM] | IC50 (MDA-MB-231 [6]) [µM] | IC50 (HEK293) [µM] | Ratio IC50 (PC-3 [7]) | Ratio IC50 (DU-145 [8]) | Ratio IC50 (MDA-MB-231 [9]) | half-life [10] [min] | CLint scaled [11] [L/h/kg] | solubility thermodynamic at 24 h [12] [µg/mL] | CLint [13] [µL/min/mg] | k el at 1 h [14] [s⁻¹] | remaining at 5 min [15] [%] | Activity (MCF7 [16]) [%] | Activity (PC-3 [17]) [%]
Cc1ccc(/C=C2\CN(C(=S)SCc3cn(Cc4ccccc4F)nn3)C/C(=C\c3ccc(C)cc3)C2=O)cc1 | > 80 | 80 | <=9.3 | > 100 | 28.4 | 91.5 | – | – | – | – | – | – | – | – | – | – | – | –
COc1cccc2c1C(=O)c1c(O)c3c(c(O)c1C2=O)C[C@@](O)(C(=O)CO)C[C@@H]3O[C@H]1C[C@H](N)[C@H](O)[C@H](C)O1 [DOXORUBICIN] | – | 1.6 | – | – | 0.99 | 1.6 | 7.2 | – | – | – | – | – | – | – | – | – | – | –
COc1ccc(/C=C2\CN(C(=S)SCc3cn(Cc4ccc(F)cc4)nn3)C/C(=C\c3ccc(OC)cc3)C2=O)cc1 | 45.6 | 74.6 | – | > 100 | > 100 | > 100 | – | – | – | – | – | – | – | – | – | – | – | –
O=C1/C(=C/c2ccccc2F)CN(Cc2cn(Cc3ccccc3F)nn2)C/C1=C\c1ccccc1F | 19.7 | 10.6 | <=9.3 | 6 | 6.5 | 16 | 41.2 | <=5.7 | ≤ 9.5 | <=8.3 | – | – | – | – | – | – | – | –
COc1ccc(/C=C2\CN(Cc3cn(Cc4cccc(Cl)c4)nn3)C/C(=C\c3ccc(OC)cc3)C2=O)cc1 | 32.5 | 15.4 | – | 99 | 56.6 | 98 | > 100 | <=5.7 | ≤ 9.5 | – | – | – | – | – | – | – | – | –
O=C1/C(=C/c2ccccc2F)CN(C(=S)SCc2cn(Cc3ccccc3F)nn2)C/C1=C\c1ccccc1F | > 80 | > 80 | <=9.3 | 51.6 | 30.7 | 57.6 | – | – | – | <=8.3 | – | – | – | – | – | – | – | –
Cc1ccc(/C=C2\CN(Cc3cn(Cc4ccc(F)cc4)nn3)C/C(=C\c3ccc(C)cc3)C2=O)cc1 | 65.6 | 49.7 | – | 29 | 57.2 | 26.8 | – | – | – | <=8.3 | – | – | – | – | – | – | – | –
COc1cc(/C=C/C(=O)CC(=O)/C=C/c2ccc(O)c(OC)c2)ccc1O [CURCUMIN] | 39 | 41 | – | 83.1 | 49.4 | 75.3 | 94.1 | – | – | – | 13.7 | 182 | 0.06 (≈ 0.163 µM) | 101 | 0.00085 | 45 | – | –
Cc1ccc(/C=C2\CN(C(=S)SCc3cn(Cc4ccccc4Cl)nn3)C/C(=C\c3ccc(C)cc3)C2=O)cc1 | > 80 | > 80 | <=9.3 | > 100 | 49.3 | 93.2 | – | – | – | – | – | – | – | – | – | – | – | –
Cc1ccc(/C=C2\CN(C(=S)SCc3cn(Cc4cccc(Cl)c4)nn3)C/C(=C\c3ccc(C)cc3)C2=O)cc1 | > 80 | > 80 | – | > 100 | 53.4 | 83 | – | – | – | – | – | – | – | – | – | – | – | –
O=C1/C(=C/c2ccccc2F)CN(C(=S)SCc2cn(Cc3cccc(Cl)c3)nn2)C/C1=C\c1ccccc1F | 80 | > 80 | – | > 100 | > 100 | > 100 | – | – | – | – | – | – | – | – | – | – | – | –
Cc1ccc(/C=C2\CN(Cc3cn(Cc4ccccc4Cl)nn3)C/C(=C\c3ccc(C)cc3)C2=O)cc1 | 8.9 | 10.5 | <=9.3 | 66.7 | 23.2 | 29 | 91.5 | <=5.7 | ≤ 9.5 | <=8.3 | – | – | – | – | – | – | – | –
O=C1/C(=C/c2ccccc2F)CN(C(=S)SCc2cn(Cc3ccc(F)cc3)nn2)C/C1=C\c1ccccc1F | > 80 | 35.7 | <=9.3 | 56.9 | 9.9 | 58.8 | 51.3 | – | – | <=8.3 | – | – | – | – | – | – | – | –
COc1ccc(/C=C2\CN(C(=S)SCc3cn(Cc4ccccc4Cl)nn3)C/C(=C\c3ccc(OC)cc3)C2=O)cc1 | 60.1 | > 80 | – | > 100 | > 100 | > 100 | – | – | – | – | – | – | – | – | – | – | – | –
COc1ccc(/C=C2\CN(Cc3cn(Cc4ccccc4Cl)nn3)C/C(=C\c3ccc(OC)cc3)C2=O)cc1 | 36.3 | 17.8 | <=9.3 | > 100 | 11.4 | > 100 | – | <=5.7 | ≤ 9.5 | – | – | – | – | – | – | – | – | –
Cc1ccc(/C=C2\CN(C(=S)SCc3cn(Cc4ccc(F)cc4)nn3)C/C(=C\c3ccc(C)cc3)C2=O)cc1 | 45.5 | 38.8 | <=9.3 | 81.6 | 29.3 | 45.6 | – | – | ≤ 9.5 | <=8.3 | – | – | – | – | – | – | – | –
COc1ccc(/C=C2\CN(C(=S)SCc3cn(Cc4ccccc4F)nn3)C/C(=C\c3ccc(OC)cc3)C2=O)cc1 | 31.5 | 54.5 | – | 79.4 | 49.9 | > 100 | – | <=5.7 | – | – | – | – | – | – | – | – | – | –
O=C1/C(=C/c2ccccc2F)CN(C(=S)SCc2cn(Cc3ccccc3Cl)nn2)C/C1=C\c1ccccc1F | > 80 | 46.3 | <=9.3 | 78.7 | 43.6 | 100 | – | – | – | – | – | – | – | – | – | – | – | –
O=c1[nH]cc(F)c(=O)[nH]1 [FLUOROURACIL] | 13.3 | 24.2 | – | – | 23 | 19 | 40 | – | – | – | – | – | – | – | – | – | – | –
COc1ccc(/C=C2\CN(C(=S)SCc3cn(Cc4cccc(Cl)c4)nn3)C/C(=C\c3ccc(OC)cc3)C2=O)cc1 | > 80 | > 80 | – | 32 | 69.7 | 32 | > 100 | – | – | <=8.3 | – | – | – | – | – | – | – | –
N#CC(C#N)=NNc1cccc(Cl)c1 [CARBONYL CYANIDE M-CHLOROPHENYLHYDRAZONE] | – | – | – | – | – | – | – | – | – | – | – | – | – | – | – | – | 86.65 | 35.82
Cc1ccc(/C=C2\CN(Cc3cn(Cc4cccc(Cl)c4)nn3)C/C(=C\c3ccc(C)cc3)C2=O)cc1 | 29.3 | 33.1 | <=9.3 | 10 | 29.3 | 9 | 73.5 | <=5.7 | ≤ 9.5 | <=8.3 | – | – | – | – | – | – | – | –
O=C1/C(=C/c2ccccc2F)CN(Cc2cn(Cc3cccc(Cl)c3)nn2)C/C1=C\c1ccccc1F | 6.8 | 4.3 | <=9.3 | 12 | 6.1 | 12 | 33.1 | <=5.7 | ≤ 9.5 | <=8.3 | – | – | – | – | – | – | – | –
COc1ccc(/C=C2\CN(Cc3cn(Cc4ccccc4F)nn3)C/C(=C\c3ccc(OC)cc3)C2=O)cc1 | 39.9 | 32.6 | <=9.3 | ≥ 100 | 39.4 | 67.2 | > 100 | – | ≤ 9.5 | <=8.3 | – | – | – | – | – | – | – | –
COc1ccc(/C=C2\CN(Cc3cn(Cc4ccc(F)cc4)nn3)C/C(=C\c3ccc(OC)cc3)C2=O)cc1 | 67.5 | 59.4 | <=9.3 | > 100 | 49.3 | 70.7 | – | – | – | <=8.3 | – | – | – | – | – | – | – | –
O=C1/C(=C/c2ccccc2F)CN(Cc2cn(Cc3ccccc3Cl)nn2)C/C1=C\c1ccccc1F | 7.1 | 7.5 | <=9.3 | 10 | 5.3 | 16.5 | 33.2 | <=5.7 | ≤ 9.5 | <=8.3 | – | – | – | – | – | – | – | –
COC(=O)Nc1nc2cc(C(=O)c3cccs3)ccc2[nH]1 [NOCODAZOLE] | 2.5 | 2.2 | – | 0.42 | 1.3 | 1.1 | 5.1 | – | – | – | – | – | – | – | – | – | – | –
